Measured values as given in ChEMBL document CHEMBL3421532, “Synthesis and antiproliferative activity of α-branched α,β-unsaturated ketones in human hematological and solid cancer cell lines” (Eur J Med Chem, 2015).
Active and inactive are the calls of the source. No cut-off for these calls is given here.

Columns and labels:
Format in all cases: functional, cell-based
MCF7 [1] = test: Antiproliferative activity against human MCF7 cells assessed as cell growth inhibition after 48 hrs by XTT assay; details: MCF7, 48 h
Summary of the method: (§1)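 NB4 grown in RPMI 1640 with 10% FBS and penicillin/streptomycin, A549 and MCF-7 in DMEM, all at 37 °C and 5% CO2. Cells seeded at 1.5∙10⁴ (NB4) or 1.0∙10⁴ (A549, MCF-7) per well. Adherent lines dosed 24 h after plating, NB4 shortly after. Triplicate concentrations from 0.1 to 100, DMSO control at 0.5% v/v. After 48 h exposure, XTT added for 2 h. A450 minus A690 read, GI50 reported with SE.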

A549 [2] = test: Antiproliferative activity against human A549 cells assessed as cell growth inhibition after 48 hrs by XTT assay; details: A549, 48 h; summary of the method: as §1
[3] = Antiproliferative activity against human NB4 cells assessed as cell growth inhibition after 48 hrs by XTT assay; details: NB-4, 48 h; summary of the method: as §1
MCF7 [4] = test: Cell cycle arrest in human MCF7 cells assessed as increase in cell population at G2/M phase at 10 uM after 48 hrs by flow cytometry
Summary of the method: (§2)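 Cells seeded in 6-well plates at 1∙10⁶ (NB4) or 0.45∙10⁶ (A549, MCF-7) per well. Treated for 48 h at 10 (NB4, MCF-7), 20 and 30 (A549), or, for NB4, a lower 5; DMSO solvent control. Cell cycle phase distribution and sub-G1 measured by flow cytometry. Mean of two independent experiments.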

MCF7 [5] = test: Cell cycle arrest in human MCF7 cells assessed as increase in cell population at S phase at 10 uM after 48 hrs by flow cytometry; summary of the method: as §2
A549 [6] = test: Cell cycle arrest in human A549 cells assessed as slight increase in cell accumulation at G2/M phase at 20 uM after 48 hrs by flow cytometry; summary of the method: as §2
A549 [7] = test: Induction of apoptosis in human A549 cells at 20 to 30 uM after 24 to 48 hrs by annexin V binding assay
Summary of the method: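 Cells seeded in 6-well plates at 1∙10⁶ (NB4) or 0.45∙10⁶ (A549, MCF-7) per well. Treated at 5 (NB4), 20 and 30 (A549) or 10 (MCF-7). Apoptotic cell percentage measured by annexin V binding after 24 and 48 h. Mean of two independent experiments.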

A549 [8] = test: Cell cycle arrest in human A549 cells assessed as increase in cell population at S phase at 30 uM after 48 hrs by flow cytometry; summary of the method: as §2
A549 [9] = test: Cell cycle arrest in human A549 cells assessed as slight increase in cell population at S phase at 20 uM after 48 hrs by flow cytometry; summary of the method: as §2

IC50 (MCF7 [1]) [µM] | IC50 (A549 [2]) [µM] | SMILES | IC50 [3] [µM] | Activity (MCF7 [4]) | Activity (MCF7 [5]) | Activity (A549 [6]) | Activity (A549 [7]) | Activity (A549 [8]) | Activity (A549 [9])
> 100 | > 100 | COc1ccc(C(=O)/C(=C/c2ccccc2Cl)CCOC(C)=O)cc1 | 51.6 |  |  |  |  |  | 
26.9 | 43.8 | C=C(C/C(=C\c1ccc(C)cc1)C(=O)c1ccc(OC)cc1)C(=O)c1ccc(OC)cc1 | 11.4 |  |  |  |  |  | 
> 100 | 73.2 | COc1ccc(C(=O)/C(=C/c2ccc(Cl)cc2)CC(C)OC(C)=O)cc1 (stereo not given) | 62 |  |  |  |  |  | 
45.3 | 32.1 | C=C(C(=O)c1ccc(OC)cc1)C(OC(=O)c1ccccc1)c1c(F)c(F)c(F)c(F)c1F (stereo not given) | 12.9 |  |  |  |  |  | 
24 | 90 | COc1ccc(C(=O)/C(=C/C2CCCCC2)COC(C)=O)cc1 | 23.3 |  |  |  |  |  | 
83.4 | 69.2 | COc1ccc(C(=O)/C(=C/c2ccc(Cl)cc2Cl)CCOC(C)=O)cc1 | 34.8 |  |  |  |  |  | 
30 | 22.5 | COc1ccc(C(=O)/C(=C/c2ccccc2F)COC(C)=O)cc1 | 8.2 |  |  |  |  |  | 
14 | > 100 | C=C(C(=O)c1ccc(OC)cc1)C(OC(C)=O)C1CCCCC1 (stereo not given) | 10.5 |  |  |  |  |  | 
> 100 | > 100 | COc1ccc(C(=O)/C(=C/c2ccccc2F)CCOC(C)=O)cc1 | > 100 |  |  |  |  |  | 
13.7 | > 100 | CCC(/C=C(\COC(C)=O)C(=O)c1ccc(OC)cc1)CC | 9.5 |  |  |  |  |  | 
17.9 | 35.2 | C=C(C(=O)c1ccc(OC)cc1)C(OC(=O)c1ccccc1)C(CC)CC (stereo not given) | 13 |  |  |  |  |  | 
> 100 | 98 | COc1ccc(C(=O)/C(=C/C2CCCCC2)CC(C)OC(C)=O)cc1 (stereo not given) | 33.4 |  |  |  |  |  | 
28 | > 100 | CCC(/C=C(\COC(=O)c1ccccc1)C(=O)c1ccc(OC)cc1)CC | 26.8 |  |  |  |  |  | 
14.5 | > 100 | C=C(C(=O)c1ccc(OC)cc1)C(C)OC(=O)c1ccccc1 (stereo not given) | 15.7 |  |  |  |  |  | 
6.7 | 14.8 | C=C(C(=O)c1ccc(OC)cc1)C(OC(C)=O)c1c(F)c(F)c(F)c(F)c1F (stereo not given) | 12.6 | Active | Active | Active | Active | Active | Active
> 100 | > 100 | COc1ccc(C(=O)/C(=C/c2ccc([N+](=O)[O-])cc2)CCOC(C)=O)cc1 | > 100 |  |  |  |  |  | 
> 100 | 86 | COc1ccc(C(=O)/C(=C/c2ccc(Cl)cc2)CCOC(C)=O)cc1 | 36.3 |  |  |  |  |  | 
> 100 | > 100 | COc1ccc(C(=O)/C(=C/C2CCCCC2)CCOC(C)=O)cc1 | > 100 |  |  |  |  |  | 
> 100 | 40.3 | COc1ccc(C(=O)/C(=C/c2ccc(Cl)cc2Cl)CC(C)OC(C)=O)cc1 (stereo not given) | 36.8 |  |  |  |  |  | 
> 100 | > 100 | CCC(/C=C(\CCOC(C)=O)C(=O)c1ccc(OC)cc1)CC | 91.1 |  |  |  |  |  | 
38.9 | 32.9 | C=C(C(=O)c1ccc(OC)cc1)C(OC(C)=O)C(CC)CC (stereo not given) | 11.8 |  |  |  |  |  | 
29.8 | > 100 | C/C=C(\COC(=O)c1ccccc1)C(=O)c1ccc(OC)cc1 | 16.2 |  |  |  |  |  | 
> 100 | 58.1 | COc1ccc(C(=O)/C(=C/c2c(F)c(F)c(F)c(F)c2F)CCOC(C)=O)cc1 | 28.5 |  |  |  |  |  | 
6.1 | 21.3 | C=C(C(=O)c1ccc(OC)cc1)C(OC(C)=O)c1ccc([N+](=O)[O-])cc1 (stereo not given) | 10.3 |  |  |  |  |  | 
> 100 | > 100 | COc1ccc(C(=O)/C(=C/c2ccc(Cl)cc2)CC(C)C)cc1 | 12.1 |  |  |  |  |  | 
> 100 | > 100 | COc1ccc(C(=O)/C(=C/c2ccc(C(F)(F)F)cc2)CC(C)C)cc1 | 12.6 |  |  |  |  |  | 
> 100 | 91.7 | COc1ccc(C(=O)/C(=C/c2c(F)c(F)c(F)c(F)c2F)CC(C)OC(C)=O)cc1 (stereo not given) | 49 |  |  |  |  |  | 
> 100 | 80.3 | COc1ccc(C(=O)/C(=C/c2ccc(Cl)cc2Cl)CC(C)C)cc1 | 14.6 |  |  |  |  |  | 
18 | 67.3 | C=C(C(=O)c1ccc(OC)cc1)C(OC(C)=O)c1ccccc1F (stereo not given) | 9.5 |  |  |  |  |  | 

Further lines, the molecule ahead of its results:

SMILES | IC50 (MCF7 [1]) [µM] | IC50 (A549 [2]) [µM] | IC50 [3] [µM] | Activity (MCF7 [4]) | Activity (MCF7 [5]) | Activity (A549 [6]) | Activity (A549 [7]) | Activity (A549 [8]) | Activity (A549 [9])
CC(=O)OC/C(=C/c1ccccc1F)C(=O)c1ccccc1 | 39.8 | 20.3 | 8.3 |  |  |  |  |  | 
C=C(C(=O)c1ccc(OC)cc1)C(O)c1ccccc1F (stereo not given) | 30.9 | 15.7 | 6.9 |  |  |  |  |  | 
C=C(C(=O)c1ccc(OC)cc1)C(O)c1ccc(Cl)cc1Cl (stereo not given) | 9 | 70 | 26.1 |  |  |  |  |  | 
COc1ccc(C(=O)/C(=C/c2ccc(C(F)(F)F)cc2)CC2CCCCC2)cc1 | > 100 | > 100 | 18.2 |  |  |  |  |  | 
CC(=O)OC/C(=C\c1ccc(Cl)cc1Cl)C(=O)c1ccccc1 | 8.7 | 97 | 6.6 | Active | Active |  |  |  | 
C=C(C(=O)c1ccc(OC)cc1)C(OC(=O)c1ccccc1)c1ccc([N+](=O)[O-])cc1[N+](=O)[O-] (stereo not given) | > 100 | 13 | 10 |  |  | Active |  |  | 
C=C(C(=O)c1ccc(OC)cc1)C(OC(=O)c1ccccc1)c1ccccc1F (stereo not given) | 34.2 | 73.7 | 14.3 |  |  |  |  |  | 
COc1ccc(C(=O)/C(=C/c2ccc([N+](=O)[O-])cc2)CN2CCOCC2)cc1 | 7 | 70.1 | 5.6 |  |  |  |  |  | 
C=C(C(=O)c1ccc(OC)cc1)C(OC(=O)c1ccccc1)c1ccccc1[N+](=O)[O-] (stereo not given) | 11.8 | 45.5 | 12.7 |  |  |  |  |  | 
C=C(C(=O)c1ccc(OC)cc1)C(OC(=O)c1ccccc1)c1ccccc1Cl (stereo not given) | 36 | 30.5 | 8.5 |  |  |  |  |  | 
CC(=O)OC/C(=C/c1ccc(Cl)cc1Cl)C(=O)c1ccccc1 | 31.7 | 74.5 | 12.6 |  |  |  |  |  | 
COc1ccc(C(=O)/C(=C/c2ccc(Cl)cc2Cl)CN2CCOCC2)cc1 | 42.3 | > 100 | 8.5 |  |  |  |  |  | 
C=C(C(=O)c1ccc(OC)cc1)C(OC(=O)c1ccccc1)c1ccc(Cl)cc1Cl (stereo not given) | 26.8 | 79.2 | 9.7 |  |  |  |  |  | 
C=C(C/C(=C\c1ccccc1)C(=O)c1ccc(OC)cc1)C(=O)c1ccc(OC)cc1 | 7.4 | 22.9 | 7.4 |  |  |  |  |  | 
COc1ccc(C(=O)/C(=C/C2CCCCC2)COC(=O)c2ccccc2)cc1 | 13.7 | 36 | 10.2 |  |  |  |  |  | 
C=C(C(=O)c1ccc(OC)cc1)C(OC(=O)c1ccccc1)c1ccc([N+](=O)[O-])cc1 (stereo not given) | 56.1 | 66.6 | 13.2 |  |  |  |  |  | 
C=C(C(=O)c1ccc(OC)cc1OC)C(OC(C)=O)c1ccccc1[N+](=O)[O-] (stereo not given) | 70.1 | > 100 | 8.8 |  |  |  |  |  | 
COc1ccc(C(=O)/C(=C/c2ccc(Cl)cc2Cl)CN(C)C(=O)c2ccccc2)cc1 | 39.7 | 32.4 | 24 |  |  |  |  |  | 
COc1ccc(C(=O)/C(=C/c2ccc(Cl)cc2Cl)CC2CCCCC2)cc1 | > 100 | > 100 | 48.9 |  |  |  |  |  | 
C=C(C/C(=C\c1ccc(OC(=O)c2ccccc2)cc1)C(=O)c1ccccc1)C(=O)c1ccccc1 | 61.6 | 44.4 | 8 |  |  |  |  |  | 
C=C(C(=O)c1ccc(OC)cc1)C(OC(=O)c1ccccc1)C1CCCCC1 (stereo not given) | 34.3 | 62.1 | 10 |  |  |  |  |  | 
C=C(C/C(=C\c1ccc(C)cc1)C(=O)c1ccccc1)C(=O)c1ccccc1 | 15.9 | 20.9 | 7.6 |  |  |  |  |  | 
COc1ccc(C(=O)/C(=C\c2ccccc2Cl)COC(=O)c2ccccc2)cc1 | 36 | 52 | 20.1 |  |  |  |  |  | 
COc1ccc(C(=O)/C(=C/C2CCCCC2)CN(C)C(=O)c2ccccc2)cc1 | 32.7 | 69.7 | 32.4 |  |  |  |  |  | 
C=C(C(=O)c1ccc(OC)cc1)C(O)c1ccccc1Cl (stereo not given) | 29.6 | 28.5 | 8.1 |  |  |  |  |  | 
COc1ccc(C(=O)/C(=C/c2ccccc2Cl)COC(=O)c2ccccc2)cc1 | 9 | 20.1 | 7 | Active | Active | Active | Active | Active | Active
